Test results: ChEMBL document CHEMBL5696442, “Discovery of type II inhibitors of TGFβ-activated kinase 1 (TAK1) and mitogen-activated protein kinase kinase kinase kinase 2 (MAP4K2)” (J Med Chem, 2015)

Tests used:
[1] = biological target: Tyrosine-protein kinase Fer (Homo sapiens, UniProt P16591); assay: Inhibition of FER (unknown origin) ACT labeling site by KiNativ Profiling analysis
[2] = biological target: Tyrosine-protein kinase JAK1 (Homo sapiens) (UniProt P23458); assay: Inhibition of JAK1 JH1 catalytic domain (unknown origin) at 10 uM by Ambit Kinomescan binding assay relative to control
[3] = biological target: Calcium/calmodulin-dependent protein kinase kinase 2 (Homo sapiens) (UniProt Q96RR4); assay: Inhibition of CaMKK2 Lys1 labeling site in human A-375 cells at 0.5 uM by KiNativ Profiling analysis relative to control; assay type: cell-based
[4] = biological target: Cyclin-dependent kinase 16 (Homo sapiens) (UniProt Q00536); assay: Inhibition of PCTAIRE1 Lys1 labeling site in human A-375 cells at 0.05 uM by KiNativ Profiling analysis relative to control; assay type: cell-based
[5] = biological target: T1, Dual specificity mitogen-activated protein kinase kinase 4 (Homo sapiens) (UniProt P45985); assay: Inhibition of MAP2K4 K2 labeling site harbouring DIKPSNILLDR in human Huh-7 cells at 10 uM by KiNativ Profiling analysis relative to control; assay type: cell-based
T1 sequence (whole entry): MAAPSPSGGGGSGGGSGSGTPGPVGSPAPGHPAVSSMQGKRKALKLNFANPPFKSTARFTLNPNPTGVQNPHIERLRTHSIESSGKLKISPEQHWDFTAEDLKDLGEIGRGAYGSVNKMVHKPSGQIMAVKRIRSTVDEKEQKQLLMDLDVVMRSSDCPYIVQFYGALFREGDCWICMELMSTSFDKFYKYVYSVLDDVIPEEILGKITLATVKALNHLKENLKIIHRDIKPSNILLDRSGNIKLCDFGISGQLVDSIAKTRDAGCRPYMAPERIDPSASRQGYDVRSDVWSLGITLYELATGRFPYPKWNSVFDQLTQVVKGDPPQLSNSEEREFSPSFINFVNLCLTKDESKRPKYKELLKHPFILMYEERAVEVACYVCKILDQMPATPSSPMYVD

[6] = Inhibition of NEK6/7 K2 labeling site harbouring DIKPANVFITATGVVK in human Huh-7 cells at 10 uM by KiNativ Profiling analysis relative to control; settings: condition cancer
[7] = biological target: DNA-PK/Ku70/Ku85 (Homo sapiens) (UniProt P78527+P12956+P13010); assay: Inhibition of DNAPK ATP labeling site harbouring EHPFLVKGGEDLR in human Huh-7 cell lysate at 1 uM by KiNativ Profiling analysis relative to control; assay type: subcellular
[8] = biological target: Serine/threonine-protein kinase Nek7 (Homo sapiens) (UniProt Q8TDX7); assay: Inhibition of NEK7 Lys2 labeling site harbouring DIKPANVFITATGVVK in human Huh-7 cells at 1 uM by KiNativ Profiling analysis relative to control; assay type: cell-based
[9] = biological target: Tyrosine-protein kinase Lck (Homo sapiens) (UniProt P06239); assay: Inhibition of LCK (unknown origin) at 1 uM by Ambit Kinomescan binding assay relative to control
[10] = biological target: T2, Serine/threonine-protein kinase D1 (Homo sapiens) (UniProt Q15139); assay: Inhibition of PKD1 Lys1 labeling site in human A-375 cells at 5 uM by KiNativ Profiling analysis relative to control; assay type: cell-based
T2 sequence (whole entry): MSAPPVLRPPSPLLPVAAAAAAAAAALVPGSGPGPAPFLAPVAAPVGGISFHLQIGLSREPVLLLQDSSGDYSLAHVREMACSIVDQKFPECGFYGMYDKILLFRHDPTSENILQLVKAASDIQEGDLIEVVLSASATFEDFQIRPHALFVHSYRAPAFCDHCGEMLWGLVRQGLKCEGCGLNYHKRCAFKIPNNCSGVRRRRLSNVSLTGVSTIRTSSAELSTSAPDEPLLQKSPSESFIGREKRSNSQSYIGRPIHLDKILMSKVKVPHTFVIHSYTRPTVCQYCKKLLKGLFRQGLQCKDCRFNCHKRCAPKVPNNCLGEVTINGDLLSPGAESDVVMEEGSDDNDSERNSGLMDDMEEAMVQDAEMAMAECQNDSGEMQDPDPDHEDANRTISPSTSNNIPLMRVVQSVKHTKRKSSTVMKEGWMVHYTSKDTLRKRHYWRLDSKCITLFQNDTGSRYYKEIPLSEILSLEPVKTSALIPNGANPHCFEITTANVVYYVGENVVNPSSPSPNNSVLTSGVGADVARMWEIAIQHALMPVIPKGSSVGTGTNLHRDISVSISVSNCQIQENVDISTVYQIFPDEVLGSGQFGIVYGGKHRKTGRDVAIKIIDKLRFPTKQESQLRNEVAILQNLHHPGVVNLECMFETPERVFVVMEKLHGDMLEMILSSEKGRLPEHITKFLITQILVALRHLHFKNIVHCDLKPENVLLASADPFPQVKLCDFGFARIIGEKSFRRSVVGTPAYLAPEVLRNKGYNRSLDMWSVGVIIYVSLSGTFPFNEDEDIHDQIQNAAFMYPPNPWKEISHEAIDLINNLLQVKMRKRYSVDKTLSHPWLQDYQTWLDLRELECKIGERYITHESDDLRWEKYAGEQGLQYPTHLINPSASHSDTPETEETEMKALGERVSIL

[11] = biological target: Ribosomal protein S6 kinase alpha-3 (Homo sapiens) (UniProt P51812); assay: Inhibition of RSK2 domain1 Lys2 labeling site harbouring DLKPENILLDEEGHIK in human A-375 cells at 5 uM by KiNativ Profiling analysis relative to control; assay type: cell-based
Outline: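 Live A375 melanoma cells treated with compound at 5 or 0.5 μM, then lysed. Lysate kinases were labeled with a lysine-reactive ATP or ADP-biotin probe. Inhibition was read as protection of labeling sites from the probe.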

Sequence of Ribosomal protein S6 kinase alpha-3 (Homo sapiens) (P51812 whole entry, the tested form may be a part): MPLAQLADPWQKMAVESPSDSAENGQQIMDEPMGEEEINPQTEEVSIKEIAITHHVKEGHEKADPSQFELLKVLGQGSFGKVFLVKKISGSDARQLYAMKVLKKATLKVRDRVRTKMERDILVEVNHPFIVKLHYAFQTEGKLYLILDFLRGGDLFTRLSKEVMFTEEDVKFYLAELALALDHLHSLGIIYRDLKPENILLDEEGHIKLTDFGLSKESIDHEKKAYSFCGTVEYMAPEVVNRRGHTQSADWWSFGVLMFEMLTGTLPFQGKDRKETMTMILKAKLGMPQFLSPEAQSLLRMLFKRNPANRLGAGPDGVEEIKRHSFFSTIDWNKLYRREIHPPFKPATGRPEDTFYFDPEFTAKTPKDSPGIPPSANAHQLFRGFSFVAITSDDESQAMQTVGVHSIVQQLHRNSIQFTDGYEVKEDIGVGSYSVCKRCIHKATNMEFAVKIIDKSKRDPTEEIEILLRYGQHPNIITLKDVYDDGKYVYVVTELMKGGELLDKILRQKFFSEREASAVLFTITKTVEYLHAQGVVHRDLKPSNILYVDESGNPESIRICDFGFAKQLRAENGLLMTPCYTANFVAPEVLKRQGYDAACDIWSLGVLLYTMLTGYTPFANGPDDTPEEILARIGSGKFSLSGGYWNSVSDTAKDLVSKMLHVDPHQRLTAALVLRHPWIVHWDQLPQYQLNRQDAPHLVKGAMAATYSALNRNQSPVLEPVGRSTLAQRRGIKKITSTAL
Sequence of Serine/threonine-protein kinase Nek7 (Homo sapiens) (Q8TDX7 whole entry, looked up): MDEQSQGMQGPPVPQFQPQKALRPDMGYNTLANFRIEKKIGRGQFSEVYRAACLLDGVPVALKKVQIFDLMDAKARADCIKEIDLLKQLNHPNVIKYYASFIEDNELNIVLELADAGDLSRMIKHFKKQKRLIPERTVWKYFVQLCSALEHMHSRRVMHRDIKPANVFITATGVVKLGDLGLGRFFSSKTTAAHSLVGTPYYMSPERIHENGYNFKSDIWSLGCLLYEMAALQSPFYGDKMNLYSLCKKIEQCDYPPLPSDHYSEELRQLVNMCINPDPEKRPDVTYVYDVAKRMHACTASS
Sequence of Tyrosine-protein kinase Fer (P16591 whole entry, the tested form may be a part): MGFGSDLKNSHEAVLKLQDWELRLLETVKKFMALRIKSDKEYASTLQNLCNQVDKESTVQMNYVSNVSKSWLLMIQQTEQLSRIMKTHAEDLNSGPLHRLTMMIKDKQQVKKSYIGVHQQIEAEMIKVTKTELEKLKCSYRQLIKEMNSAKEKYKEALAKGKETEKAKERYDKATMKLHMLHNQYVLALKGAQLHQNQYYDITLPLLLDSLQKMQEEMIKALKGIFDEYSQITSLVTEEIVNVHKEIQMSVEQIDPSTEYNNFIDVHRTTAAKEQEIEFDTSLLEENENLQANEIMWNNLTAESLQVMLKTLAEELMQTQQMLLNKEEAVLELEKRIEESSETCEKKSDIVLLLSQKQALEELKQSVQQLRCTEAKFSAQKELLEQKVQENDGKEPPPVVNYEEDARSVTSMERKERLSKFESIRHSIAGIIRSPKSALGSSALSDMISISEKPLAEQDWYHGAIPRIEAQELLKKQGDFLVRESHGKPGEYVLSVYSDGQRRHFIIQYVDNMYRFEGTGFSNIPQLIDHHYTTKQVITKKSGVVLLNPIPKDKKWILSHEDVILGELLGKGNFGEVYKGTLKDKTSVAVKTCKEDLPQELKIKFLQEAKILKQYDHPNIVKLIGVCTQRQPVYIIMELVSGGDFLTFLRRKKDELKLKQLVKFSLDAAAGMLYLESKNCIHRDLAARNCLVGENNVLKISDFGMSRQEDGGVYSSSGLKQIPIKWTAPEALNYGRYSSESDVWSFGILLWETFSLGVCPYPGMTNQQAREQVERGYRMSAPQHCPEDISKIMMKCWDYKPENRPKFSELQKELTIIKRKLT
Sequence of Tyrosine-protein kinase Lck (Homo sapiens) (P06239 2-509 limits assumed): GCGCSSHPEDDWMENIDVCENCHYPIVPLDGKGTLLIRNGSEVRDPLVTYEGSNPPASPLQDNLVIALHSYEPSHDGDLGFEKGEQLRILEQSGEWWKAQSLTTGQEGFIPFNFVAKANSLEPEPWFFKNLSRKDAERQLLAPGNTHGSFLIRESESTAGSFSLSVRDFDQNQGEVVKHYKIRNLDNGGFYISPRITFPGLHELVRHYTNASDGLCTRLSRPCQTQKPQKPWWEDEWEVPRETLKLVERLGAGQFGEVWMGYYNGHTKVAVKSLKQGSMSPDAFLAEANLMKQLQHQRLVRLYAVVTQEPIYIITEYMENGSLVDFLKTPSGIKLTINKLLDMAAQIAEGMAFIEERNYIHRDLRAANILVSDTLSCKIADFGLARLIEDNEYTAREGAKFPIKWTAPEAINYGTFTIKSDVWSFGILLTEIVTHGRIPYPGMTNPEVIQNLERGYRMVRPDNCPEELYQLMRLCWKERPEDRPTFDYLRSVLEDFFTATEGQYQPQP
Sequence of Calcium/calmodulin-dependent protein kinase kinase 2 (Homo sapiens) (Q96RR4 2-588 limits assumed): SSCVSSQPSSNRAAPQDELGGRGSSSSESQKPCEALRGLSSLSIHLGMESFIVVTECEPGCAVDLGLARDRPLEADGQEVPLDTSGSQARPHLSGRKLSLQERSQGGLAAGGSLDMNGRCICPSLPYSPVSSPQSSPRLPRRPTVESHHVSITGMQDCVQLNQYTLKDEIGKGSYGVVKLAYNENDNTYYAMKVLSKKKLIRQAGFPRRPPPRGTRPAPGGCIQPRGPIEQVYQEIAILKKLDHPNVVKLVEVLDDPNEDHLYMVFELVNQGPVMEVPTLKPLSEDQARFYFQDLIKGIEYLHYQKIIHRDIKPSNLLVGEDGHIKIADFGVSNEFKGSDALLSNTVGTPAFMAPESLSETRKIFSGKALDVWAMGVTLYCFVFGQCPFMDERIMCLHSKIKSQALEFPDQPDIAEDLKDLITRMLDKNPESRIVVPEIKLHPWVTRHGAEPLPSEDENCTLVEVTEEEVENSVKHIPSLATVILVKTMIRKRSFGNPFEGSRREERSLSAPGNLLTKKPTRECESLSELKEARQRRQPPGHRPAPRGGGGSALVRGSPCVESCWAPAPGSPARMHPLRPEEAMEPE
Sequence of Cyclin-dependent kinase 16 (Homo sapiens) (Q00536 whole entry): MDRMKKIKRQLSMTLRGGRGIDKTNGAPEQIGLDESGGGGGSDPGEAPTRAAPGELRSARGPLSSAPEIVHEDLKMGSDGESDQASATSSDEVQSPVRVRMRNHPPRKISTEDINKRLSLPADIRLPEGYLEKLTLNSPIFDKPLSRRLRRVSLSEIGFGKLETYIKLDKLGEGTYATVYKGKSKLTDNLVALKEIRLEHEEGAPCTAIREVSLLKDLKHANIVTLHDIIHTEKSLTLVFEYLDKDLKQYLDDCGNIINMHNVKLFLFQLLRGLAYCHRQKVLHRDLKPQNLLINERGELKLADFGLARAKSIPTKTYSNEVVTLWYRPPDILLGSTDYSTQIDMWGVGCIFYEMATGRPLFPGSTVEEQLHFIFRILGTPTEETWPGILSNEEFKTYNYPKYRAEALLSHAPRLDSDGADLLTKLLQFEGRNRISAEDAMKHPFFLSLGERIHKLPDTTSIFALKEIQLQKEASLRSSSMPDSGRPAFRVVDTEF
Sequence of Tyrosine-protein kinase JAK1 (Homo sapiens) (P23458 whole entry, the tested form may be a part): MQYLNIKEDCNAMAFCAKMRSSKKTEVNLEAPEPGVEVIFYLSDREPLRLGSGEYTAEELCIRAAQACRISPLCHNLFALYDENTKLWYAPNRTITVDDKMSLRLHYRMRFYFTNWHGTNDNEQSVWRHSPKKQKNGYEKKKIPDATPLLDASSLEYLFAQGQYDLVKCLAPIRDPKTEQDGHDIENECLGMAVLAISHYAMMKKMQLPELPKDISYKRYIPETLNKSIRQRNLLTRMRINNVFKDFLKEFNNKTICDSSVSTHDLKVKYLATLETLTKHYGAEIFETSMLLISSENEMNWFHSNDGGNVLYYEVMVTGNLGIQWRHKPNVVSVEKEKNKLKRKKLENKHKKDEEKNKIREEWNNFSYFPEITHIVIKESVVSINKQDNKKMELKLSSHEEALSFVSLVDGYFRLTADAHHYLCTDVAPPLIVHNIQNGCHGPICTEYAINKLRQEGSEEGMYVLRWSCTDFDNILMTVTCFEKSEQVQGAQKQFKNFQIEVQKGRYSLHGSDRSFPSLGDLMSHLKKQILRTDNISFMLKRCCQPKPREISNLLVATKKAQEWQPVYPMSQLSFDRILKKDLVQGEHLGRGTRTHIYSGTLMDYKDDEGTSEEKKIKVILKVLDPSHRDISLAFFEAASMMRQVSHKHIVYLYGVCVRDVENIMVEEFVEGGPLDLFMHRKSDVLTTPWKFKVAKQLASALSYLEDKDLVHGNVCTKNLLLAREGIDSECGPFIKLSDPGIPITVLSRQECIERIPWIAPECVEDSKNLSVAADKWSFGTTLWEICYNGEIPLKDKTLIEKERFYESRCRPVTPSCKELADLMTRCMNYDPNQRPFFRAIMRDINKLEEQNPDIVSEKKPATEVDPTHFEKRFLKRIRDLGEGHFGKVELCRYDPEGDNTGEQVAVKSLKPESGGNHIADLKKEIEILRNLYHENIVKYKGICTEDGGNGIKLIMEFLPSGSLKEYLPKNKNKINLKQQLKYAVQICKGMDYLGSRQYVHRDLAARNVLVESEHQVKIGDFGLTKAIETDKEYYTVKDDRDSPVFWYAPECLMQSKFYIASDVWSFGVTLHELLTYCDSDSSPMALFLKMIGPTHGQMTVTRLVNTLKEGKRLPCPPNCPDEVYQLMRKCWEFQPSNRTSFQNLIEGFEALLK

CCN1CCN(Cc2ccc(NC(=O)c3ccc(C)c(Oc4ccnc5[nH]ccc45)c3)cc2C(F)(F)F)CC1
IC50 [1]: 0.0823 µM
inhibition [2]: 11%
inhibition [3]: 6.3%
inhibition [4]: 31.9%
inhibition [5]: -4.6%
inhibition at 10 µM [6]: 2.8%

CNc1cc(Oc2cc(C(=O)Nc3cc(N4CCN(C)CC4)cc(C(F)(F)F)c3)ccc2C)ncn1
inhibition [7]: -6.7%
inhibition [8]: -2.7%

CCN1CCN(Cc2ccc(NC(=O)c3ccc(C)c(/C=C/c4cnc5[nH]ccc5c4OC)c3)cc2C(F)(F)F)CC1
inhibition [9]: 0.35%
inhibition [10]: -9.9%
inhibition [11]: 16.5%
